Measurements as given in ChEMBL document CHEMBL4387724, “2-Pyridineformamide N(4)-ring incorporated thiosemicarbazones inhibit MCF-7 cells by inhibiting JNK pathway” (Bioorg Med Chem Lett, 2019).

What was measured:
A-375 [1] = assay: Cytotoxicity against human A375 cells assessed as reduction in cell growth at 30 uM incubated for 72 hrs by MTT assay relative to control; format: functional; conditions: A-375, 72 h, read-out: GI
A-431 [2] = assay: Cytotoxicity against human A431 cells assessed as reduction in cell growth at 30 uM incubated for 72 hrs by MTT assay relative to control; format: functional; conditions: A-431, 72 h, read-out: GI
HeLa [3] = assay: Cytotoxicity against human HeLa cells assessed as reduction in cell growth at 10 uM incubated for 72 hrs by MTT assay relative to control; format: functional; conditions: read-out: GI
In short: (§1)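 Cells grown in DMEM with 10% FBS and penicillin-streptomycin at 37 °C, 5% CO2, seeded at 3000 cells/well and attached overnight. Screening series given at 1, 3, 10, 100 μM; follow-up agent at 100 nM–3 μM; both 72 h, with 0.1% DMSO vehicle. MTT (5 mg/mL stock) added for 3 h at 37 °C, formazan dissolved in DMSO, absorbance read at 570 nm. Viability expressed as % of DMSO-treated wells from replicates.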

HeLa [4] = assay: Cytotoxicity against human HeLa cells assessed as reduction in cell growth incubated for 72 hrs by MTT assay; format: functional, cell-based; in short: as §1
MCF7 [5] = assay: Cytotoxicity against human MCF7 cells assessed as reduction in cell growth incubated for 72 hrs by MTT assay; format: functional, cell-based; conditions: MCF7, 72 h; in short: as §1
HeLa [6] = assay: Cytotoxicity against human HeLa cells assessed as reduction in cell growth at 3 uM incubated for 72 hrs by MTT assay relative to control; format: functional; conditions: read-out: GI; in short: as §1
A-375 [7] = assay: Cytotoxicity against human A375 cells assessed as reduction in cell growth at 3 uM incubated for 72 hrs by MTT assay relative to control; format: functional; conditions: A-375, 72 h, read-out: GI; in short: as §1
MCF7 [8] = assay: Cytotoxicity against human MCF7 cells assessed as reduction in cell growth at 3 uM incubated for 72 hrs by MTT assay relative to control; format: functional; conditions: MCF7, 72 h, read-out: GI; in short: as §1
A-375 [9] = assay: Cytotoxicity against human A375 cells assessed as reduction in cell growth incubated for 72 hrs by MTT assay; format: functional, cell-based; conditions: A-375, 72 h; in short: as §1
MCF7 [10] = assay: Cytotoxicity against human MCF7 cells assessed as reduction in cell growth at 1 uM incubated for 72 hrs by MTT assay relative to control; format: functional; conditions: MCF7, 72 h, read-out: GI; in short: as §1
A-431 [11] = assay: Cytotoxicity against human A431 cells assessed as reduction in cell growth at 10 uM incubated for 72 hrs by MTT assay relative to control; format: functional; conditions: A-431, 72 h, read-out: GI; in short: as §1
HeLa [12] = assay: Cytotoxicity against human HeLa cells assessed as reduction in cell growth at 30 uM incubated for 72 hrs by MTT assay relative to control; format: functional; conditions: read-out: GI
A-431 [13] = assay: Cytotoxicity against human A431 cells assessed as reduction in cell growth incubated for 72 hrs by MTT assay; format: functional, cell-based; conditions: A-431, 72 h; in short: as §1
A-375 [14] = assay: Cytotoxicity against human A375 cells assessed as reduction in cell growth at 100 uM incubated for 72 hrs by MTT assay relative to control; format: functional; conditions: A-375, 72 h, read-out: GI; in short: as §1
A-431 [15] = assay: Cytotoxicity against human A431 cells assessed as reduction in cell growth at 1 uM incubated for 72 hrs by MTT assay relative to control; format: functional; conditions: A-431, 72 h, read-out: GI; in short: as §1
HeLa [16] = assay: Cytotoxicity against human HeLa cells assessed as reduction in cell growth at 1 uM incubated for 72 hrs by MTT assay relative to control; format: functional; conditions: read-out: GI; in short: as §1
A-375 [17] = assay: Cytotoxicity against human A375 cells assessed as reduction in cell growth at 10 uM incubated for 72 hrs by MTT assay relative to control; format: functional; conditions: A-375, 72 h, read-out: GI; in short: as §1
HeLa [18] = assay: Cytotoxicity against human HeLa cells assessed as reduction in cell growth at 100 uM incubated for 72 hrs by MTT assay relative to control; format: functional; conditions: read-out: GI; in short: as §1
MCF7 [19] = assay: Cytotoxicity against human MCF7 cells assessed as reduction in cell growth at 10 uM incubated for 72 hrs by MTT assay relative to control; format: functional; conditions: MCF7, 72 h, read-out: GI; in short: as §1
A-375 [20] = assay: Cytotoxicity against human A375 cells assessed as reduction in cell growth at 1 uM incubated for 72 hrs by MTT assay relative to control; format: functional; conditions: A-375, 72 h, read-out: GI; in short: as §1
MCF7 [21] = assay: Cytotoxicity against human MCF7 cells assessed as reduction in cell growth at 100 uM incubated for 72 hrs by MTT assay relative to control; format: functional; conditions: MCF7, 72 h, read-out: GI; in short: as §1
MCF7 [22] = assay: Cytotoxicity against human MCF7 cells assessed as reduction in cell growth at 30 uM incubated for 72 hrs by MTT assay relative to control; format: functional; conditions: MCF7, 72 h, read-out: GI
A-431 [23] = assay: Cytotoxicity against human A431 cells assessed as reduction in cell growth at 3 uM incubated for 72 hrs by MTT assay relative to control; format: functional; conditions: A-431, 72 h, read-out: GI; in short: as §1
A-431 [24] = assay: Cytotoxicity against human A431 cells assessed as reduction in cell growth at 100 uM incubated for 72 hrs by MTT assay relative to control; format: functional; conditions: A-431, 72 h, read-out: GI; in short: as §1

Row | Compound | inhibition of growth at 30 µM (A-375 [1]) [%] | inhibition of growth at 30 µM (A-431 [2]) [%] | inhibition of growth at 10 µM (HeLa [3]) [%] | IC50 (HeLa [4]) [µM] | IC50 (MCF7 [5]) [µM] | inhibition of growth at 3 µM (HeLa [6]) [%] | inhibition of growth at 3 µM (A-375 [7]) [%] | inhibition of growth at 3 µM (MCF7 [8]) [%] | IC50 (A-375 [9]) [µM] | inhibition of growth at 1 µM (MCF7 [10]) [%] | inhibition of growth at 10 µM (A-431 [11]) [%] | inhibition of growth at 30 µM (HeLa [12]) [%] | IC50 (A-431 [13]) [µM] | inhibition of growth at 100 µM (A-375 [14]) [%] | inhibition of growth at 1 µM (A-431 [15]) [%] | inhibition of growth at 1 µM (HeLa [16]) [%] | inhibition of growth at 10 µM (A-375 [17]) [%] | inhibition of growth at 100 µM (HeLa [18]) [%] | inhibition of growth at 10 µM (MCF7 [19]) [%] | inhibition of growth at 1 µM (A-375 [20]) [%] | also measured
1 | Cc1ccnc(/C(N)=N/NC(=S)N2CCN(c3ccccn3)CC2)c1 | 79.4 | 65.7 | 49.2 | 10.5 | 12.3 | 42.5 | 74.8 | 32.8 | 0.78 | 21 | 44 | 77 | 15.5 | 81 | 28.9 | 40.4 | 76 | 85.6 | 32.1 | 64.4 | inhibition of growth at 100 µM (MCF7 [21]): 63.4%; inhibition of growth at 30 µM (MCF7 [22]): 63.8%; inhibition of growth at 3 µM (A-431 [23]): 34.7%; inhibition of growth at 100 µM (A-431 [24]): 75.5%
2 | N/C(=N\NC(=S)N1CCSCC1)c1ccc(F)cn1 | 78.7 | 84.6 | 70.5 | 1.7 | 21.4 | 62.9 | 62.2 | 35.4 | 0.9 | 30.6 | 61.8 | 81.7 | 1.2 | 83.2 | 48.7 | 19.6 | 70.9 | 88.1 | 38.1 | 55.1 | inhibition of growth at 100 µM (MCF7 [21]): 65.7%; inhibition of growth at 30 µM (MCF7 [22]): 58.8%; inhibition of growth at 3 µM (A-431 [23]): 61.2%; inhibition of growth at 100 µM (A-431 [24]): 86.6%
3 | N/C(=N\NC(=S)N1CCCCC1)c1ccccn1 | 87 | 79.7 | 55.7 | 3.8 | 8.5 | 49.2 | 86.5 | 38.6 | 0.68 | 15.4 | 68.1 | 76.9 | 6.9 | 88.5 | 24.4 | 15.5 | 85.8 | 86 | 53.1 | 72.5 | inhibition of growth at 100 µM (MCF7 [21]): 77.7%; inhibition of growth at 30 µM (MCF7 [22]): 69.3%; inhibition of growth at 3 µM (A-431 [23]): 27%; inhibition of growth at 100 µM (A-431 [24]): 85.6%
4 | N/C(=N\NC(=S)N1CCCCCC1)c1ccccn1 | 90 | 72.3 | 67.4 | 6 | 2.6 | 36.6 | 78.6 | 56 | 0.74 | 25.3 | 67 | 82.9 | 3 | 89 | 18.8 | 21.3 | 86.5 | 88.7 | 62.2 | 67 | inhibition of growth at 100 µM (MCF7 [21]): 84%; inhibition of growth at 30 µM (MCF7 [22]): 76.5%; inhibition of growth at 3 µM (A-431 [23]): 50.3%; inhibition of growth at 100 µM (A-431 [24]): 77.5%
5 | N/C(=N\NC(=S)N1CCOCC1)c1ccc(F)cn1 | 85.9 | 82.3 | 81.9 | 1.7 | 22.1 | 59.7 | 66.4 | 33.9 | 1.5 | 12.4 | 66.9 | 84.5 | 4 | 86.2 | 31.8 | 21.4 | 70.3 | 81.2 | 39.5 | 44.5 | inhibition of growth at 100 µM (MCF7 [21]): 61.5%; inhibition of growth at 30 µM (MCF7 [22]): 56.7%; inhibition of growth at 3 µM (A-431 [23]): 47%; inhibition of growth at 100 µM (A-431 [24]): 85.6%
6 | Cc1ccnc(/C(N)=N/NC(=S)N2CCSCC2)c1 | 84.9 | 75.3 | 39.2 | 15.5 | 6.9 | 40.4 | 67.2 | 33.8 | 1.2 | 3.89 | 60 | 78.3 | 7.2 | 89.9 | 34.6 | 41.1 | 74.5 | 91.6 | 62.5 | 47.7 | inhibition of growth at 100 µM (MCF7 [21]): 76.8%; inhibition of growth at 30 µM (MCF7 [22]): 74.2%; inhibition of growth at 3 µM (A-431 [23]): 34.7%; inhibition of growth at 100 µM (A-431 [24]): 79.6%
